Experimental data taken from ChEMBL document CHEMBL4028907, “Semisynthesis and Biological Evaluation of Xanthone Amphiphilics as Selective, Highly Potent Antifungal Agents to Combat Fungal Resistance” (J Med Chem, 2017).
In brackets after ≈: the same amount, converted by molar mass. Activity calls are given as the source filed them. The calls are words filed in the database; no cut-off is given here.

Columns and labels:
[1] = tested on: Aspergillus brasiliensis; test: Antifungal activity against Aspergillus brasiliensis TCC16404 after 48 hrs by two fold serial dilution method; format: functional; conditions: TCC16404, 48 h
Summary of the method: (§1)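 Moulds grown on potato dextrose agar, 30 °C, 4 days; inoculum adjusted to about 5×10^3 CFU/mL. Two-fold serial dilutions in RPMI-1640 broth, 100 to 0.78 μg/mL final, mixed with equal volume of cell suspension; incubated 30 °C, 48 h. MIC = lowest concentration inhibiting growth, judged visually and by OD530.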

[2] = tested on: Lipid bilayer; test: Induction of membrane permiablization in calcein loaded DOPC/DOPE/PI large unilamellar vesicles assessed as calcein leakage at 1:4 compound to lipid ratio after 1 to 2 hrs by fluorescence assay relative to control
Summary of the method: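 LUVs (DOPC/DOPE/PI 2:1:1 with 15 wt % ergosterol, about 100 nm) made by film hydration and extrusion, loaded with 80 mM calcein in HEPES buffer pH 7.4. Free dye removed by G-50 column. Compound added in 0.5% DMF at 50 μM final phospholipid. Emission read at 520 nm (excitation 490 nm); leakage normalized to 1% Triton X-100.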

[3] = Cytotoxicity against human corneal fibroblasts assessed as cell viability at 100 uM after 4 hrs by LDH assay relative to control; format: cell-based, Corneal fibroblast; conditions: read-out: Activity
Summary of the method: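 LDH release assay on human corneal fibroblasts seeded at 10000 cells per well, exposed to a range of compound concentrations up to 100 μM. 1% Triton X-100 served as positive control and 0.5% DMSO as negative control; biological replicates.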

[4] = tested on: Candida albicans; test: Induction of membrane permiablization in drug resistant Candida albicans DF2672R at 4 times MIC after 1 to 2 hrs by SYTOX green dye based spectrofluorometric assay; format: functional
Summary of the method: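 Overnight cultures washed and resuspended in PBS at OD600 0.2, then loaded with 0.3 μM SYTOX Green in the dark. After the signal stabilised, compound in PBS/DMF was added (final DMF 0.5%; 0.5% DMF as control). Fluorescence (ex 504/em 523 nm) followed continuously for 1–2 h; biological replicates.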

[5] = tested on: Candida albicans; test: Synergistic antifungal activity against drug resistant Candida albicans DF2672R after 24 hrs in presence of miconazole by checkerboard assay; format: functional
Summary of the method: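 Checkerboard combination of each compound with a second antifungal, following a previously reported procedure. FIC = MIC of A in combination/MIC of A alone + MIC of B in combination/MIC of B alone.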

[6] = tested on: Candida albicans; test: Fungicidal activity against drug resistant Candida albicans DF2672R at 4 times MIC after 1 hr by time kill assay relative to control; format: functional
Summary of the method: (§2)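 Cells at 10^5–10^6 CFU/mL exposed to 1×, 2×, 4× or 8× MIC at 35 °C. Samples taken at 0.5, 1, 2, 4, 8 and 24 h, serially diluted in PBS and plated on SDA. CFU counted after 24 h at 35 °C; biological replicates.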

[7] = tested on: Fusarium solani; test: Antifungal activity against Fusarium solani 46492 after 48 hrs by two fold serial dilution method; format: functional; conditions: Fusarium solani, 46492, 48 h; summary of the method: as §1
[8] = tested on: Candida albicans; test: Antifungal activity against drug resistant Candida albicans DF2672R measured after 27 passages by two fold serial dilution method; format: functional
Summary of the method: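 Serial passage: cells from duplicate tubes at 0.5× MIC adjusted to ~5×10^3 CFU/mL and used as the inoculum for the next broth microdilution MIC, 24 h at 35 °C. Repeated for 27–30 passages, with biological replicates.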

[9] = Selectivity index, ratio of HC50 for New Zealand white rabbit RBC to MIC for Candida albicans ATCC 10231
[10] = tested on: Candida albicans; test: Fungicidal activity against drug resistant Candida albicans DF2672R at 1 time MIC after 1 hr by time kill assay relative to control; format: functional; summary of the method: as §2
[11] = tested on: Staphylococcus aureus; test: Antibacterial activity against Staphylococcus aureus DM4001R by two fold serial dilution method; format: functional
Summary of the method: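 Broth microdilution (CLSI, minor modifications) in Sabouraud dextrose, Mueller−Hinton or RPMI 1640 broth; two-fold serial dilutions of compound from stock to final 100 to 0.78 μg/mL. MIC taken as lowest concentration giving no visible growth.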

In the case of `COc1c(OCC(O)CNC(=N)N)cc2oc3cc(OCC(O)CNC(=N)N)c(CC=C(C)C)c(O)c3c(=O)c2c1CC=C(C)C` (stereo unspecified), the MIC [1] is reported as 3.13 µg/mL (≈ 4.88 µM), the Activity [2] is reported as 75.6% and the viability at 4 h, 100 µM [3] is reported as 44.4%. For the same compound, the Activity [4] was “Active”, the “fractional inhibitory concentration index (FICI)” value [5] was 0.88 and the Activity [6] was 99.9%. For the same compound, the MIC [7] was 3.13 µg/mL (≈ 4.88 µM), the Activity [8] was “Active” and the Selectivity Index [9] was 61. For the same compound, the Activity [10] was 91% and the MIC [11] was 1.56 to 3.13 µg/mL (≈ 2.43 to 4.88 µM).
